# Data from PMC4443282 (Molecules and Cells, 2015).
# Positions count from the first letter of the chain named.
# What was measured:
# [1] = system: wild-type KSI; assay: Kinetic parameters kcat and KM for steroid substrate; type: biochemical, Pseudomonas putida; settings: relative to wild type
# [2] = system: Y30F KSI; assay: as above; type: biochemical, Pseudomonas putida; settings: relative to wild type
# [3] = system: Y55F KSI; assay: as above; type: biochemical, Pseudomonas putida; settings: relative to wild type
# [4] = molecular target: T1, Y115F KSI (Pseudomonas putida, UniProt P07445, Y119F); assay: as above; type: biochemical
# T1 sequence (P07445 1-131 Y119F): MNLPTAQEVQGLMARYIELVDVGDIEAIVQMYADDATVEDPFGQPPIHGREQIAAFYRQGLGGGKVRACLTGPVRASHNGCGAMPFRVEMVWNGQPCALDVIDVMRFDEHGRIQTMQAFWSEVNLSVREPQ
# [5] = system: Y30F/Y55F KSI; assay: as above; type: biochemical, Pseudomonas putida; settings: relative to wild type
# [6] = molecular target: T2, Y30F/Y55F/Y115F KSI (Pseudomonas putida, UniProt P07445, Y119F/Y32F/Y57F); assay: as above; type: biochemical
# T2 sequence (P07445 1-131 Y32F/Y57F/Y119F): T1 sequence (P07445 1-131 Y119F) with Y32F, Y57F
# [7] = system: Y30F KSI; settings: ref Kim et al., 2000; cited from earlier work
# [8] = system: Y55F KSI; settings: ref Kim et al., 2000; cited from earlier work
# [9] = in solution; ref Ha et al., 2000; cited from earlier work
# [10] = molecular target: T3, D38N KSI (Pseudomonas putida, UniProt P07445, D40N); assay: KD by quenching of intrinsic tryptophan fluorescence of KSI; type: binding
# T3 sequence (P07445 1-131 D40N): T1 sequence (P07445 1-131 Y119F) with D40N, F119Y
# Outline: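 Mutant KSI was expressed in E. coli BL21(DE3) and purified to a single SDS-PAGE band. Steroid ligand in DMSO was titrated successively into KSI in 10 mM potassium phosphate with 10% DMSO. Intrinsic fluorescence was read at ex 295/em 315 nm and corrected for dilution. KD was fitted to a binding equation using total steroid and KSI concentrations. Mean ± SD of three independent experiments.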
# [11] = molecular target: T4, Y30F/D38N KSI (Pseudomonas putida, UniProt P07445, D40N/Y32F); assay: KD by quenching of intrinsic tryptophan fluorescence of KSI; type: binding
# T4 sequence (P07445 1-131 Y32F/D40N): T1 sequence (P07445 1-131 Y119F) with Y32F, D40N, F119Y
# [12] = molecular target: T5, Y55F/D38N KSI (Pseudomonas putida, UniProt P07445, D40N/Y57F); assay: as above; type: binding
# T5 sequence (P07445 1-131 D40N/Y57F): T1 sequence (P07445 1-131 Y119F) with D40N, Y57F, F119Y
# [13] = molecular target: T6, Y115F/D38N KSI (Pseudomonas putida, UniProt P07445, D40N/Y119F); assay: as above; type: binding
# T6 sequence (P07445 1-131 D40N/Y119F): T1 sequence (P07445 1-131 Y119F) with D40N
# [14] = molecular target: T7, Y30F/Y55F/D38N KSI (Pseudomonas putida, UniProt P07445, D40N/Y32F/Y57F); assay: as above; type: binding
# T7 sequence (P07445 1-131 Y32F/D40N/Y57F): T1 sequence (P07445 1-131 Y119F) with Y32F, D40N, Y57F, F119Y
# [15] = molecular target: T8, Y30F/Y55F/Y115F/D38N KSI (Pseudomonas putida, UniProt P07445, D40N/Y119F/Y32F/Y57F); assay: as above; type: binding
# T8 sequence (P07445 1-131 Y32F/D40N/Y57F/Y119F): T1 sequence (P07445 1-131 Y119F) with Y32F, D40N, Y57F
# [16] = system: Y30F/Y55F/Y115F/D38N KSI; assay: as above; type: binding, Pseudomonas putida; settings: relative to D38N KSI
# [17] = 34 mM potassium phosphate, pH 7.0, 2.5 mM EDTA, 3.3 % methanol, 298 K
smiles,measurement,setting,value
"C[C@]12CCC(=O)CC1=CC[C@@H]1[C@@H]2CC[C@]2(C)C(=O)CC[C@@H]12 [5-AND, 5-androstene-3,17-dione]",Relative kcat,[1],1
same,Relative kcat,[2],0.84
same,Relative kcat,[3],0.17
same,Km,[4]; [17],41.7 ± 2 µM
same,kcat,[4]; [17],(14.5 ± 0.4) × 10^3 s^−1
same,Relative kcat,[4]; relative to wild type,0.68
same,Relative kcat,[5],0.50
same,Km,[6]; [17],77.3 ± 5.6 µM
same,kcat,[6]; [17],(12.2 ± 0.2) × 10^3 s^−1
same,Relative kcat,[6]; relative to wild type,0.57
same,factor of decrease in kcat relative to the wild-type KSI,[7],1.2
same,factor of decrease in kcat relative to the wild-type KSI,[8],6
same,pKa of the C4 proton,[9],12.7
C[C@]12CCc3c(ccc4cc(O)ccc34)[C@@H]1CCC2=O [equilenin],Kd,[10],31 nM
same,Kd,[11],70 nM
same,Kd,[12],80 nM
same,Kd,[13],70 nM
same,Kd,[14],250 nM
same,Kd,[15],340 nM
same,decrease in binding energy,[16],1.3 to 1.4 kcal/mol
same,factor by which affinity is lower than that of D38N KSI,[16],9.1–11
C[C@]12CC[C@@H]3c4ccc(O)cc4CC[C@H]3[C@@H]1CCC2=O [estrone],Kd,[10],110 nM
same,decrease in binding energy,[16],1.3 to 1.4 kcal/mol
same,factor by which affinity is lower than that of D38N KSI,[16],9.1–11
